According to ChEMBL document CHEMBL1212893, “Antiplasmodial triterpenoids from the fruits of neem, Azadirachta indica” (J Nat Prod, 2010):

Assays:
[1] = tested on: Plasmodium falciparum; experiment: Antiplasmodial activity against chloroquine-sensitive Plasmodium falciparum D10 after 72 hrs by LDH assay; type: functional, organism-based; conditions: D10, 72 h
Summary of the method: (§1)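 P. falciparum grown in human A+ red cells at 5% hematocrit in RPMI 1640 with 1% AlbuMaxII, 0.01% hypoxanthine, 20 mM Hepes and 2 mM glutamine, at 37 °C under 1% O2/5% CO2/94% N2. Compounds dissolved in water or DMSO and diluted in medium. Growth read by pLDH. Values are mean ± SD of three experiments run in duplicate.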

[2] = tested on: Plasmodium falciparum; experiment: Antiplasmodial activity against chloroquine-resistant Plasmodium falciparum W2 after 72 hrs by LDH assay; type: functional, organism-based; conditions: W2, 72 h; summary of the method: as §1

Row | Structure (SMILES) | IC50 [1] [µM] | IC50 [2] [µM]
1 | CC(=O)O[C@@H]1C[C@H]2C(C)(C)C(=O)C=C[C@]2(C)[C@H]2CC[C@]3(C)C(=CC(=O)[C@H]3[C@@H]3COC(O)C3)[C@@]21C (some centres undefined) [DESMETHYLLIMOCIN B] | 4.8 | 2.59
2 | CC(=O)O[C@@H]1C[C@H]2C(C)(C)C(=O)C=C[C@]2(C)[C@H]2CC[C@]3(C)C(=CC(=O)[C@H]3c3ccoc3)[C@@]21C [AZADIRADIONE] | 5.96 | 3.4
3 | CC(=O)O[C@@H]1C[C@H]2C(C)(C)C(=O)C=C[C@]2(C)[C@H]2CC[C@@]3(C)[C@H](c4ccoc4)OC(=O)[C@H]4O[C@]43[C@@]21C [GEDUNIN] |  | 1.31
4 | CC(=O)O[C@H]1CC(=O)C(C)(C)[C@@H]2C[C@@H](OC(C)=O)[C@@]3(C)C4=CC[C@@H]([C@@H]5COC(O)C5)[C@]4(C)CC[C@@H]3[C@@]12C (some centres undefined) [NEEMFRUITIN A] | 2.82 | 1.74
5 | CC(=O)O[C@@H]1C[C@H]2C(C)(C)C(=O)C=C[C@]2(C)[C@H]2CC[C@]3(C)C(=CC[C@H]3[C@H]3COC(O)(C(C)(C)O)[C@H](O)C3)[C@@]21C (some centres undefined) [SPICATIN] | 5.4 | 2.74
6 | CC(=O)O[C@@H]1C[C@H]2C(C)(C)C(=O)C=C[C@]2(C)[C@H]2CC[C@]3(C)C(=CC[C@H]3[C@H]3CO[C@@H]([C@H](O)C(C)(C)O)C3)[C@@]21C [PROTOXYLOCARPIN G] | 5 | 2.4
7 | CC(=O)O[C@H]1O[C@@H]([C@@H]2OC2(C)C)C[C@H]1[C@@H]1CC=C2[C@]3(C)[C@H](O)C[C@H]4C(C)(C)C(=O)C=C[C@]4(C)[C@H]3CC[C@]21C [NEEMFRUITIN B] | 9.49 | 9.98
8 | CC(=O)O[C@@H]1C[C@H]2C(C)(C)C(=O)C=C[C@]2(C)[C@H]2CC[C@@]3(C)[C@H](c4ccoc4)C(=O)[C@H]4O[C@]43[C@@]21C [EPOXYAZADIRADIONE] | 3.3 | 2.16
9 | CC(=O)O[C@@H]1C[C@H]2C(C)(C)C(=O)C=C[C@]2(C)[C@H]2CC[C@]3(C)C(=CC[C@H]3c3ccoc3)[C@@]21C [AZADIRONE] | 1.63 | 1.21
10 | CC1(C)C(=O)C=C[C@]2(C)[C@H]3CC[C@@]4(C)[C@H](c5ccoc5)OC(=O)[C@H]5O[C@]54[C@]3(C)[C@H](O)C[C@@H]12 [DEACETYLGEDUNIN] | 5.14 | 3.29
